According to ChEMBL document CHEMBL1926643, “Synthesis, anti-inflammatory activity and molecular docking studies of 2,5-diarylfuran amino acid derivatives” (Eur J Med Chem, 2012):
Activity calls are given as the source filed them. The calls are words filed in the database; no cut-off is given here.

How the values were obtained:
[1] = target: T1, Prostaglandin G/H synthase 1 (Rattus norvegicus) (UniProt Q63921); experiment: Inhibition of COX-1 in rat leukocytes assessed as reduction in PGE2 production from arachidonic acid at 10 nM preincubated for 10 mins by EIA; assay type: cell-based
T1 sequence (whole entry): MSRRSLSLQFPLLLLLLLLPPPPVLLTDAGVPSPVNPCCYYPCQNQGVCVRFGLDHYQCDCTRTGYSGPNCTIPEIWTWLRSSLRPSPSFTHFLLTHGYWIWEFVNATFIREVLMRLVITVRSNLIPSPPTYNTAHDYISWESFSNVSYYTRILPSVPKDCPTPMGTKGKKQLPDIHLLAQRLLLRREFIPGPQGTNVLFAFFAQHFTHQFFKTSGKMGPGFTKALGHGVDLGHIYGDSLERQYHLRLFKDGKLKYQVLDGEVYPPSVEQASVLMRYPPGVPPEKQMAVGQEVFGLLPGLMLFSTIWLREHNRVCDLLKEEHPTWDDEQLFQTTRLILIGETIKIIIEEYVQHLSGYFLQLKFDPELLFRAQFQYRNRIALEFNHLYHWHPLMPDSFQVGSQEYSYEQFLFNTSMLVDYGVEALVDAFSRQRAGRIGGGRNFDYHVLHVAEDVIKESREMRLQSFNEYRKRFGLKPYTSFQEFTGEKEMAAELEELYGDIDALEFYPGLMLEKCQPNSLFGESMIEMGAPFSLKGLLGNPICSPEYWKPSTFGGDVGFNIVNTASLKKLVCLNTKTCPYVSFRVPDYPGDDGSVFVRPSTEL

[2] = Cytotoxicity against Wistar rat neutrophils assessed as reduction in cell viability at 10 nM after 18 hrs by trypan blue staining method; assay type: cell-based; settings: neutrophil, 0.01 µM
In short: (§1)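 Neutrophils were elicited in male Wistar rats by intraperitoneal oyster glycogen (1%, 10 mL) and harvested after 4 h. Cells were exposed to compound at 1, 10, 100 or 1000 nM, with or without LPS, for 18 h in RPMI1640 with 10% FBS. Viability was scored by trypan blue staining against medium-only controls.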

Neutrophil [3] = experiment: Antiinflammatory activity in Wistar rat neutrophils assessed as decrease in PGE2 level at 10 nM after 18 hrs by EIA; assay type: functional, cell-based
In short: (§2)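 Neutrophils were taken from male Wistar rats 4 h after intraperitoneal oyster glycogen (1%, 10 mL). Cells were cultured in RPMI1640 with 10% FBS, with compound at 10 nM, with or without LPS, for 18 h. PGE₂ in the culture supernatant was quantified by EIA. Data are the mean ± s.e.m. of cells from four animals, compared against medium-only control cells.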

Neutrophil [4] = experiment: Antiinflammatory activity in Wistar rat neutrophils assessed as decrease in LPS-induced PGE2 secretion at 10 nM after 18 hrs by EIA; assay type: functional, cell-based; in short: as §2
[5] = Cytotoxicity against LPS-stimulated Wistar rat neutrophils assessed as reduction in cell viability at 10 nM after 18 hrs by trypan blue staining method; assay type: cell-based; settings: neutrophil, 0.01 µM; in short: as §1

Structure (SMILES) | inhibition [1] | Activity [2] | Activity (Neutrophil [3]) | Activity (Neutrophil [4]) | Activity [5]
COc1ccc(-c2ccc(-c3cccc(NC(=O)[C@H](CC(C)C)NC(=O)OC(C)(C)C)c3)o2)cc1 | inactive | – | – | – | –
COc1ccc(-c2ccc(-c3cccc(NC(=O)[C@H](CSCc4ccccc4)NC(=O)OCc4ccccc4)c3)o2)cc1 | inactive | Non-toxic | inactive | inactive | Non-toxic
COc1ccc(-c2ccc(-c3cccc(NC(=O)[C@H](COC(=O)c4ccccc4)NC(=O)OC(C)(C)C)c3)o2)cc1 | inactive | – | – | – | –
COc1ccc(-c2ccc(-c3cccc(NC(=O)[C@@H](NC(=O)OC(C)(C)C)C(C)C)c3)o2)cc1 | inactive | Non-toxic | inactive | inactive | Non-toxic
Cc1ccc(-c2cc(C(F)(F)F)nn2-c2ccc(S(N)(=O)=O)cc2)cc1 | – | – | inactive | Active | –
COc1ccc(-c2ccc(-c3cccc(NC(=O)[C@H](C)NC(=O)OC(C)(C)C)c3)o2)cc1 | inactive | – | – | – | –
COc1ccc(-c2ccc(-c3cccc(NC(=O)[C@H](CCSC)NC(=O)OC(C)(C)C)c3)o2)cc1 | inactive | – | – | – | –
COc1ccc(-c2ccc(-c3cccc(NC(=O)[C@H](CCC(=O)OC(C)(C)C)NC(=O)OCC4c5ccccc5-c5ccccc54)c3)o2)cc1 | inactive | – | – | – | –
COc1ccc(-c2ccc(-c3cccc(NC(=O)[C@H](Cc4ccccc4)NC(=O)OC(C)(C)C)c3)o2)cc1 | inactive | Non-toxic | inactive | inactive | Non-toxic
COc1ccc(-c2ccc(-c3cccc(NC(=O)CNC(=O)OC(C)(C)C)c3)o2)cc1 | inactive | – | – | – | –
COc1ccc(-c2ccc(-c3cccc(NC(=O)[C@@H]4CCCN4C(=O)OC(C)(C)C)c3)o2)cc1 | inactive | Non-toxic | inactive | Active | Non-toxic
COc1ccc(-c2ccc(-c3cccc(NC(=O)[C@H](CCCNC(=N)NS(=O)(=O)c4ccc(C)cc4)NC(=O)OC(C)(C)C)c3)o2)cc1 | inactive | – | – | – | –
